Here are results for 15 molecules from ChEMBL document CHEMBL1156225, “Ircinialactams: subunit-selective glycine receptor modulators from Australian sponges of the family Irciniidae” (Bioorg Med Chem, 2010).

pEC50, pIC50: −log10 of the molar value. The source made the active and inactive calls. The calls are words filed in the database; no cut-off is given here.

One may read the pEC50 as the negative decadic logarithm of the EC50, by convention in mol/L. As a reminder, the pIC50 is −log10 of the IC50, conventionally taken in molar units. In general, inhibition refers to the drop in the measured response relative to a control, in per cent.

Common to all, as to type: functional, cell-based
Experiment [1] has as its target T1, Glycine receptor subunit alpha-1 (Homo sapiens, UniProt P23415).
T1 sequence (P23415 whole entry): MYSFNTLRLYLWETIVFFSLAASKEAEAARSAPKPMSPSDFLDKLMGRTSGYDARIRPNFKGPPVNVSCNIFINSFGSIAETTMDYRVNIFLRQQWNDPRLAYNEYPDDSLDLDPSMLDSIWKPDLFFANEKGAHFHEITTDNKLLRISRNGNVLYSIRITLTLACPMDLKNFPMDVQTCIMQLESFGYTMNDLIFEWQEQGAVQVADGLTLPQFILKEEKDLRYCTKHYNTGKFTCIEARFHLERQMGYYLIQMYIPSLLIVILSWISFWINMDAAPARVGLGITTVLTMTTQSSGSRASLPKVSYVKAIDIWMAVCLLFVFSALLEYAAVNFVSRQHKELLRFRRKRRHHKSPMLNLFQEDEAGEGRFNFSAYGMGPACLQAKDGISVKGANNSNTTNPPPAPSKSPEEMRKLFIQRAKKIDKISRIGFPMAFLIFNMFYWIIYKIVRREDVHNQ
Nature of the experiment: Agonist activity at human recombinant alpha 1 GlyR expressed in HEK293 cells assessed as potentiation of glycine current by whole cell patch clamp assay. The conditions noted are these: for pEC50: read-out: EC50; for EC50: hek293. In general terms: In patch-clamp work, channel activity is measured electrically.

The target of experiment [2] is T2, Glycine receptor subunit alpha-1 (Homo sapiens) (UniProt P23415).
T2 sequence (whole entry): T1 sequence (P23415 whole entry)
The experiment is described as follows: Agonist activity at human recombinant alpha 1 GlyR expressed in HEK293 cells assessed as potentiation of glycine current at 100 uM by whole cell patch clamp assay relative to EC20 glycine maximum response.

Experiment [3] concerns the target T3, Glycine receptor subunit alpha-3 (Homo sapiens, UniProt O75311).
T3 sequence (O75311 whole entry): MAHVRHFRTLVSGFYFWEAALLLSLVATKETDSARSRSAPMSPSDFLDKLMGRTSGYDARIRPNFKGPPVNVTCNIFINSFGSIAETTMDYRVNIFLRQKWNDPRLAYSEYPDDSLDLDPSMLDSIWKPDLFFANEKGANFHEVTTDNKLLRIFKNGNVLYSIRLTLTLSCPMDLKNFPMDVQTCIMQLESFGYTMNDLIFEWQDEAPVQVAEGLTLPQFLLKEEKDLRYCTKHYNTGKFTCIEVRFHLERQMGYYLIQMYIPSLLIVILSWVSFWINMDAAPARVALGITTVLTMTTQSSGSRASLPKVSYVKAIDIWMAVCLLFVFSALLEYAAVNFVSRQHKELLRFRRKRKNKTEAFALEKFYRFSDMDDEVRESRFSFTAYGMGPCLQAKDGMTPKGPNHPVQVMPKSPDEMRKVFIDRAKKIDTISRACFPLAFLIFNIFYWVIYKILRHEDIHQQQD
Nature of the experiment: Agonist activity at human recombinant alpha 3 GlyR expressed in HEK293 cells assessed as potentiation of glycine current by whole cell patch clamp assay.

For experiment [4], the target named is T1, Glycine receptor subunit alpha-1. Nature of the experiment: (§1) Antagonist activity at human recombinant alpha 1 GlyR expressed in HEK293 cells assessed as inhibition of glycine current influx by whole cell patch clamp assay.
The target of experiment [5] is T3, Glycine receptor subunit alpha-3. The experiment is described as follows: Antagonist activity at human recombinant alpha 3 GlyR expressed in HEK293 cells assessed as inhibition of glycine current influx by whole cell patch clamp assay. Particulars: for pIC50: read-out: IC50; for IC50: hek293.
Experiment [6] has as its target T4, Glycine receptor subunit alpha-2 (Homo sapiens) (UniProt P23416).
T4 sequence (whole entry): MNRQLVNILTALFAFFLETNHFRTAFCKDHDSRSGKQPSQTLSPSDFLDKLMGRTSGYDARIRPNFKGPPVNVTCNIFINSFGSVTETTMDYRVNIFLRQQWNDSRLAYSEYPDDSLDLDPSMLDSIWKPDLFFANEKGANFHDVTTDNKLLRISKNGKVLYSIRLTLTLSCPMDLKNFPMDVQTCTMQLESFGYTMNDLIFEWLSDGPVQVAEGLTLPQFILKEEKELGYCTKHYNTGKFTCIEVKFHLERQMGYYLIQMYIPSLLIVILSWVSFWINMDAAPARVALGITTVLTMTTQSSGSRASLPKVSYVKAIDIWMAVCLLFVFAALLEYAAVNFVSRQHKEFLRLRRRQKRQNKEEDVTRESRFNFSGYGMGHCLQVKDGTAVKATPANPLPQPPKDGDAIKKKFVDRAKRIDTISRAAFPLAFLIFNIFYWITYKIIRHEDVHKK
Nature of the experiment: Antagonist activity at human recombinant alpha 2 GlyR expressed in HEK293 cells assessed as inhibition of glycine current influx at 10 uM by whole cell patch clamp assay.

In experiment [7] the target is T2, Glycine receptor subunit alpha-1 (Homo sapiens). Nature of the experiment: Antagonist activity at human recombinant alpha 1 GlyR expressed in HEK293 cells assessed as inhibition of glycine current influx up to 30 uM by whole cell patch clamp assay.
The target is the same in experiment [8]. Described as §1.
Experiment [9] has as its target T4, Glycine receptor subunit alpha-2 (Homo sapiens). Nature of the experiment: Antagonist activity at human recombinant alpha 2 GlyR expressed in HEK293 cells assessed as inhibition of glycine current influx by whole cell patch clamp assay. The gist of the method: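 HEK293 cells transiently expressing α2 GlyR, recorded by conventional whole-cell patch clamp. Current was activated with EC20 glycine (50 µM), and compound was applied at 10 µM together with glycine. Response is expressed as % of control glycine current, averaged from six cells.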

For experiment [10], the target named is T2, Glycine receptor subunit alpha-1 (Homo sapiens). The experiment is described as follows: Agonist activity at human recombinant alpha 1 GlyR expressed in HEK293 cells assessed as potentiation of glycine current at 1 to 10 uM by whole cell patch clamp assay.
The target is the same in experiment [11]. Nature of the experiment: Agonist activity at human recombinant alpha 1 GlyR expressed in HEK293 cells assessed as potentiation of glycine current up to 100 uM by whole cell patch clamp assay.
In experiment [12] the target is T5, Glycine receptor subunit alpha-3 (Homo sapiens) (UniProt O75311).
T5 sequence (whole entry): T3 sequence (O75311 whole entry)
Nature of the experiment: Agonist activity at human recombinant alpha 3 GlyR expressed in HEK293 cells assessed as potentiation of glycine current up to 100 uM by whole cell patch clamp assay.

Experiment [13] deals with T5, Glycine receptor subunit alpha-3 (Homo sapiens). Nature of the experiment: Agonist activity at human recombinant alpha 3 GlyR expressed in HEK293 cells assessed as potentiation of glycine current at 100 uM by whole cell patch clamp assay relative to EC20 glycine maximum response.

`CC1=C(O)/C(=C/[C@@H](C)CCC/C(C)=C/CCC(C)(O)CCCc2ccoc2)OC1=O` (stereo partly specified): the negative logarithm of the EC50 (pEC50) in experiment [1] is 5.92. The Activity in experiment [2] was 215%. Further, the EC50 result in experiment [3] is “Not Active”. In [4], the IC50 entry is reported as “Not Active”. The pIC50 in experiment [5] was 5.15. Further, the inhibition in experiment [6] was 87%. For the same molecule, the result in experiment [7] was Active.
Turning to `CC1=C(O)/C(=C/[C@@H](C)CCC/C(C)=C\CC/C(C)=C/CCc2ccoc2)OC1=O`, the EC50 entry in experiment [1] and in [3] was “Not Active” throughout. Also, the IC50 entry in experiment [4] and in experiment [5] was “Not Active” throughout.
For `CC1=C(O)/C(=C/C(C)/C=C/C=C(\C)CCCc2coc(Cc3ccoc3)c2)OC1=O` (stereo unspecified) [COMETIN A], the EC50 result in experiment [1] and in [3] was “Not Active” each time. For the same molecule, the IC50 result in experiment [4] and in experiment [5] was “Not Active” each time.
As to `CCCCCCC(C)(C)c1cc(OC)c([C@H]2C=C(CO)[C@@H]3C[C@H]2C3(C)C)c(OC)c1`, the result in experiment [8] and in [9] was Active. In addition, the result in experiment [7] was inactive.
In the case of `CC(C)(C)C1(O)CC[S+]([O-])CC1` (stereo unspecified), the Activity in [10] amounted to 135%.
On to `CCOC(=O)C(O)(C[C@@H](C)CCC/C(C)=C/CC/C(C)=C/CCC1=CCN(CC(=O)O)C1=O)C(C)(O)C(=O)O` (stereo partly specified) [IRCINIALACTAM D], for which the EC50 result in [1] and in experiment [3] was “Not Active” each time. Besides, the IC50 result in experiment [4] is “Not Active”. In [5], the pIC50 was 4.52.
In the case of `Cc1c(C(=O)c2cccc3ccccc23)c2cccc3c2n1[C@H](CN1CCOCC1)CO3`, the outcome in experiment [8] and in experiment [9] was Active. The result in experiment [7] was inactive.
In the case of `CCCCCCC(C)(C)c1cc(O)c2c(c1)OC(C)(C)[C@@H]1CC=C(CO)C[C@@H]21`, the result in experiment [8] and in [9] was Active. The result in [7] was inactive.
With `CC1=C(O)/C(=C/C(C)/C=C/C=C(\C)CCCC(C)CCCc2ccoc2)OC1=O` (stereo unspecified), the EC50 entry in [1] and in experiment [3] was “Not Active” throughout. The IC50 entry in [4] and in experiment [5] was “Not Active” in each case.
Regarding `CC1=C(O)/C(=C/[C@@H](C)CCC/C(C)=C/CC/C(C)=C/CCc2ccoc2)OC1=O`, the EC50 entry in experiment [1] and in [3] was “Not Active” throughout. Moreover, the IC50 entry in experiment [4] and in experiment [5] was “Not Active” in each case.
Turning to `C/C(=C\CCC1=CCN(CC(=O)O)C1=O)CC/C=C(\C)CCC[C@@H](C)CC(=O)O`, the EC50 result in experiment [1] and in experiment [3] was “Not Active” each time. Besides, the IC50 result in experiment [4] is reported as “Not Active”. For the same molecule, in [5], the pIC50 is 4.52.
`C/C(=C\CCC1=CCN(CC(=O)O)C1=O)CC/C=C(\C)CCC[C@H](C)CC(=O)O` [IRCINIALACTAM C]: the EC50 result in experiment [1] and in experiment [3] was “Not Active” in each case. Further, in [4], the IC50 entry was “Not Active”. The pIC50 in experiment [5] is 4.52.
Regarding `CC1=C(O)/C(=C/[C@@H](C)CCC/C(C)=C/CCC(C)(O)CCCC2=CCN(CC(=O)O)C2=O)OC1=O` (stereo partly specified) [8-HYDROXYIRCINIALACTAM A], in [2], the Activity is 217%. Also, the result in experiment [11] was inactive. The EC50 entry in experiment [3] is listed as “Not Active”. Besides, the IC50 result in experiment [4] and in experiment [5] was “Not Active” in each case.
Turning to `CC1=C(O)/C(=C/[C@@H](C)CCC/C(C)=C/CCC(C)(O)CCCC2=CC(=O)N(CC(=O)O)C2)OC1=O` (stereo partly specified) [8-HYDROXYIRCINIALACTAM B], the pEC50 in experiment [1] is 6.30. Besides, the Activity in experiment [2] stood at 330%; in [13], 183%. Further, in experiment [12], the outcome was inactive. Besides, the IC50 entry in [4] and in experiment [5] was “Not Active” each time.
Take `CC1=C(O)/C(=C/[C@@H](C)CCC/C(C)=C/CC/C(C)=C/CCC2=CCN(CC(=O)O)C2=O)OC1=O` [IRCINIALACTAM A]: the Activity in [2] was found to be 140%. In addition, in [11], the result was inactive. In experiment [3], the EC50 entry is on record as “Not Active”. The IC50 entry in experiment [4] was “Not Active”. Further, in experiment [5], the pIC50 was 4.52.
